Reference: ChEMBL document CHEMBL5032497, “Rational Alteration of Pharmacokinetics of Chiral Fluorinated and Deuterated Derivatives of Emixustat for Retinal Therapy” (J Med Chem, 2021)

How the values were obtained:
[1] = Drug distribution in wild type BL/6J mouse eyes measured at 380 nM, IP administered single dose per eye after 3 hrs by LC-MS/MS electrospray ionization fragmentation spectra method; assay type: ADME, tissue-based; conditions: in vivo, 0.38 µM
How it was run: (§1)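 Eight-week-old BL/6J mice got one i.p. dose of 380 nmol in 50 μL DMSO and were sacrificed at 3 h, 1 day or 7 days. Both eyes were homogenized in acetonitrile, and the extract was dried and reconstituted in 50% methanol/water. Analysis was by C18 LC-MS/MS with ESI and a formic acid/acetonitrile gradient.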

[2] = Drug distribution in wild type BL/6J mouse eyes measured at 380 nM, IP administered single dose per eye after 7 days by LC-MS/MS electrospray ionization fragmentation spectra method; assay type: ADME, tissue-based; conditions: in vivo, 168 h, 0.38 µM, time 7 day
How it was run: as §1, with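 “gradient. The transition monitored was water loss (−18 Da), or −47 Da for one analog.” for “gradient.”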

[3] = target: Retinoid isomerohydrolase (Bos taurus, UniProt Q28175); experiment: Inhibition of RPE65 in bovine retinal pigment epithelium microsomes assessed as decrease of 11-cis-retinol using trans-retinol measured after 1 hr by normal phase HPLC analysis; design: species or system Retina, Microsome
Sequence of Retinoid isomerohydrolase (Q28175 whole entry): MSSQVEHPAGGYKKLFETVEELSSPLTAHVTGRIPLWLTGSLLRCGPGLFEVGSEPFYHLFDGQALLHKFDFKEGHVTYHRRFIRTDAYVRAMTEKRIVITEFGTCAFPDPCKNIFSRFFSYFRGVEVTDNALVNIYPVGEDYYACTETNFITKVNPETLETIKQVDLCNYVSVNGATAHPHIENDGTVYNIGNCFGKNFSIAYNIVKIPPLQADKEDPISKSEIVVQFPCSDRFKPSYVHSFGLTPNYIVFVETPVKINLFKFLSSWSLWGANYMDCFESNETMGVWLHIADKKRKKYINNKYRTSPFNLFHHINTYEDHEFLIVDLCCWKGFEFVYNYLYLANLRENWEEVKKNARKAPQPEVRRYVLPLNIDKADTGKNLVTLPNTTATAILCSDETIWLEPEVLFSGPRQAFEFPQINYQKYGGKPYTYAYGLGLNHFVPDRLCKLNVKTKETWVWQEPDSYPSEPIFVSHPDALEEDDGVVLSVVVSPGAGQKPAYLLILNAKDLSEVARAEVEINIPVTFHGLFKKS

| Drug uptake [1] | Drug uptake [2] [pmol] | IC50 [3] [nM] | SMILES |
| --- | --- | --- | --- |
| 176 pmol | 21 |  | NCCC(O)c1cccc(OCC2CCC(F)(F)CC2)c1 (centres undefined) |
| Not Active |  |  | CCCC(CCC)COc1cc([C@H](O)CCN)ccc1F |
| Not Active |  |  | NCCC(O)c1ccc(F)c(OCC2CCCCC2)c1 (centres undefined) |
|  |  | 287 | CCCC(CCC)COc1cccc(C(O)CCN)c1F (racemic) |
|  |  | 295 | CCCC(CCC)COc1cc(F)cc(C(O)CCN)c1 (racemic; 25) |
|  |  | 184 | CCCC(CCC)COc1cc(F)cc(C(O)CCN)c1 (racemic; 26) |
|  |  | 157 | CCCC(CCC)COc1ccc(F)c(C(O)CCN)c1 (racemic; 27) |
|  |  | 132 | CCCC(CCC)COc1ccc(F)c(C(O)CCN)c1 (racemic; 28) |
